# Source: ChEMBL document CHEMBL4011653, “Design, Synthesis, and Evaluation of Novel Prodrugs of Transition State Inhibitors of Norovirus 3CL Protease” (J Med Chem, 2017)
# Columns and labels:
# Norovirus = assay: Antiviral activity against Norovirus infected in human HG23 cells assessed as inhibition of viral replication after 48 hrs by quantitative RT-PCR method; type: functional, cell-based; settings: HG23, 48 h
# [1] = Inhibition of Norovirus 3CL protease using Edans-DFHLQ/GP-Dabcyl as substrate after 30 mins by FRET assay
# Outline: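 Norovirus 3CL protease was preincubated with serial compound dilutions up to 100 μM, or DMSO, for 30 min at 37 °C. Edans-DFHLQ/GP-Dabcyl substrate was then added. Buffer was 20 mM HEPES pH 8, 200 mM NaCl, 0.4 mM EDTA, 60% glycerol and 6 mM DTT. Fluorescence (ex 360/em 460 nm) was read for 1 h, minus the no-protease background. IC50 came from variable-slope curve fits.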
# [2] = Selectivity index, ratio of CC50 for human HeLa cells to EC50 for norovirus
# HeLa = assay: Cytotoxicity against human HeLa cells assessed as cell viability after 72 hrs by MTT assay; type: functional
# [3] = Metabolic stability in human serum assessed as amount of parent compound remaining at 25 to 100 uM at 37 degC after 1 hr by LC-MS analysis; type: ADME, cell-free; settings: read-out: Stability
# [4] = Metabolic stability of mouse liver microsomes assessed as amount of parent compound remaining at 25 to 100 uM after 1 hr in the presence of NADPH by LC-MS method; type: ADME, microsome; settings: read-out: Stability
# Outline: (§1)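 Compound at 25 or 100 μM was incubated with mouse or human liver microsomes plus NADPH for 1 h at 37 °C. The remaining aldehyde form was quantified by LC/MS.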
# [5] = Metabolic stability in mouse serum assessed as amount of parent compound remaining at 25 to 100 uM at 37 degC after 1 hr by LC-MS analysis; type: ADME, cell-free; settings: read-out: Stability
# [6] = Metabolic stability of human liver microsomes assessed as amount of parent compound remaining at 25 to 100 uM after 1 hr in the presence of NADPH by LC-MS method; type: ADME, microsome; settings: read-out: Stability; outline: as §1
# [7] = Prodrug activation in human HG23 cells assessed as 3-chlorobenzyl (S)-3-cyclohexyl-1-oxo-1-((S)-1-oxo-3-((S)-2-oxopyrrolidin-3-yl)propan-2-ylamino)propan-2-ylcarbamate formation by LC-MS method; type: ADME, cell-based
# Serum = assay: Prodrug activation in human serum assessed as 3-chlorobenzyl (S)-3-cyclohexyl-1-oxo-1-((S)-1-oxo-3-((S)-2-oxopyrrolidin-3-yl)propan-2-ylamino)propan-2-ylcarbamate formation by measuring parent compound half life at 25 to 100 uM by LC-MS method; type: ADME, cell-free
# [8] = Protein binding in human serum at 25 to 100 uM after 4 hrs by LC-MS method; type: ADME, cell-free; settings: read-out: PB (converted)
# [9] = Protein binding in mouse serum at 25 to 100 uM after 4 hrs by LC-MS method; type: ADME, cell-free; settings: read-out: PB (converted)
Structure (SMILES),EC50 (Norovirus) [µM],IC50 [1] [µM],also measured
COC(=O)CNC(=O)OC([C@H](C[C@@H]1CCNC1=O)NC(=O)[C@H](CC(C)C)NC(=O)OCc1ccccc1)S(=O)(=O)O (some centres undefined),0.4,3.1,–
CCCCCC(=O)OC([C@H](C[C@@H]1CCNC1=O)NC(=O)[C@H](CC1CCCCC1)NC(=O)OCc1cccc(Cl)c1)S(=O)(=O)O (some centres undefined),0.015,0.1,"selectivity ratio [2]: 5470; CC50 (HeLa): 82 µM; remaining at 1 h, up to 100 µM [3]: 103%; remaining at 1 h, up to 100 µM [4]: 38%; remaining at 1 h, up to 100 µM [5]: 60%; remaining at 1 h, up to 100 µM [6]: 76%"
CC(=O)OC([C@H](C[C@@H]1CCNC1=O)NC(=O)[C@H](CC1CCCCC1)NC(=O)OCc1cccc(Cl)c1)S(=O)(=O)[O-].[Na+] (some centres undefined),0.03,0.08,"Drug metabolism [7]: Metabolite_Detected; t1/2 (Serum): 25 min; selectivity ratio [2]: > 6670; CC50 (HeLa): > 200 µM; remaining at 1 h, up to 100 µM [3]: 56%; remaining at 1 h, up to 100 µM [4]: 14%; remaining at 1 h, up to 100 µM [5]: 0%; remaining at 1 h, up to 100 µM [6]: 17%"
CCC(=O)OC([C@H](C[C@@H]1CCNC1=O)NC(=O)[C@H](CC(C)C)NC(=O)OCc1ccccc1)S(=O)(=O)O (some centres undefined),0.7,7.5,–
CCC(=O)OC([C@H](C[C@@H]1CCNC1=O)NC(=O)[C@H](CC1CCCCC1)NC(=O)OCc1cccc(Cl)c1)S(=O)(=O)[O-].[Na+] (some centres undefined),0.025,0.1,"t1/2 (Serum): 25 min; selectivity ratio [2]: 4480; CC50 (HeLa): 112 µM; remaining at 1 h, up to 100 µM [3]: 52%; remaining at 1 h, up to 100 µM [4]: 17%; remaining at 1 h, up to 100 µM [5]: 0%; remaining at 1 h, up to 100 µM [6]: 11%"
CCCC(=O)OC([C@H](C[C@@H]1CCNC1=O)NC(=O)[C@H](CC(C)C)NC(=O)OCc1ccccc1)S(=O)(=O)O (some centres undefined),1.3,3.7,–
CCCCCCCC(=O)OC([C@H](C[C@@H]1CCNC1=O)NC(=O)[C@H](CC(C)C)NC(=O)OCc1ccccc1)S(=O)(=O)O (some centres undefined),0.5,3,–
O=C(N[C@@H](CC1CCCCC1)C(=O)N[C@@H](C[C@@H]1CCNC1=O)C(OC(=O)C1CCCCC1)S(=O)(=O)O)OCc1cccc(Cl)c1 (some centres undefined),0.02,0.4,–
CC(C)C[C@H](NC(=O)OCc1ccccc1)C(=O)N[C@@H](C[C@@H]1CCNC1=O)C(OC(=O)c1ccccc1)S(=O)(=O)O (some centres undefined),0.8,7.2,–
CC(=O)OC([C@H](C[C@@H]1CCNC1=O)NC(=O)[C@H](CC(C)C)NC(=O)OCc1ccccc1)S(=O)(=O)O (some centres undefined),0.6,10.5,–
CCCCCCOC(=O)OC([C@H](C[C@@H]1CCNC1=O)NC(=O)[C@H](CC1CCCCC1)NC(=O)OCc1cccc(Cl)c1)S(=O)(=O)O (some centres undefined),0.025,0.8,–
COc1ccc(CCN(C)CCCC(C#N)(c2ccc(OC)c(OC)c2)C(C)C)cc1OC (centres undefined),–,–,"remaining at 1 h, up to 100 µM [4]: 30%; remaining at 1 h, up to 100 µM [6]: 41%"
CCCCCC(=O)OC([C@H](C[C@@H]1CCNC1=O)NC(=O)[C@H](CC(C)C)NC(=O)OCc1ccccc1)S(=O)(=O)O (some centres undefined),0.3,2.8,–
COC(=O)C(NC(=O)OC([C@H](C[C@@H]1CCNC1=O)NC(=O)[C@H](CC(C)C)NC(=O)OCc1ccccc1)S(=O)(=O)O)C(C)C (some centres undefined),0.4,2.5,–
CC(C)C[C@H](NC(=O)OCc1ccccc1)C(=O)N[C@@H](C[C@@H]1CCNC1=O)C(OC(=O)C(C)C)S(=O)(=O)O (some centres undefined),0.3,3.5,–
COC(=O)C(C)NC(=O)OC([C@H](C[C@@H]1CCNC1=O)NC(=O)[C@H](CC1CCCCC1)NC(=O)OCc1ccccc1)S(=O)(=O)O (some centres undefined),0.2,10.2,–
CCCCCCCC(=O)OC([C@H](C[C@@H]1CCNC1=O)NC(=O)[C@H](CC1CCCCC1)NC(=O)OCc1cccc(Cl)c1)S(=O)(=O)O (some centres undefined),0.03,0.9,–
COC(=O)C(C)NC(=O)OC([C@H](C[C@@H]1CCNC1=O)NC(=O)[C@H](CC(C)C)NC(=O)OCc1ccccc1)S(=O)(=O)O (some centres undefined),0.3,1.8,–
CC(C)C(=O)OC([C@H](C[C@@H]1CCNC1=O)NC(=O)[C@H](CC1CCCCC1)NC(=O)OCc1cccc(Cl)c1)S(=O)(=O)O (some centres undefined),0.03,0.3,–
CC(=O)CC(c1ccccc1)c1c(O)c2ccccc2oc1=O (centres undefined) [WARFARIN],–,–,"fraction unbound at 4 h, up to 100 µM [8]: 0.01; remaining at 1 h, up to 100 µM [4]: 99.6%; fraction unbound at 4 h, up to 100 µM [9]: 0.04; remaining at 1 h, up to 100 µM [6]: 95%"
CC(C)C[C@H](NC(=O)OCc1ccccc1)C(=O)N[C@@H](C[C@@H]1CCNC1=O)C(O)S(=O)(=O)O (some centres undefined),0.3,0.8,"fraction unbound at 4 h, up to 100 µM [8]: 0.35; selectivity ratio [2]: > 667; CC50 (HeLa): > 200 µM; remaining at 1 h, up to 100 µM [3]: 2%; remaining at 1 h, up to 100 µM [4]: 82%; remaining at 1 h, up to 100 µM [5]: 18%; fraction unbound at 4 h, up to 100 µM [9]: 0.29; remaining at 1 h, up to 100 µM [6]: 92%"
CC(=O)OC([C@H](C[C@@H]1CCNC1=O)NC(=O)[C@H](CC1CCCCC1)NC(=O)OCc1ccccc1)S(=O)(=O)O (some centres undefined),0.2,7.5,–
O=C[C@H](C[C@@H]1CCNC1=O)NC(=O)[C@H](CC1CCCCC1)NC(=O)OCc1cccc(Cl)c1,0.02,0.1,"fraction unbound at 4 h, up to 100 µM [8]: 0.02; selectivity ratio [2]: 2800; CC50 (HeLa): 56.1 µM; remaining at 1 h, up to 100 µM [4]: 40%; fraction unbound at 4 h, up to 100 µM [9]: 0.02; remaining at 1 h, up to 100 µM [6]: 63%"
COC(=O)C(C)NC(=O)OC([C@H](C[C@@H]1CCNC1=O)NC(=O)[C@H](CC1CCCCC1)NC(=O)OCc1cccc(Cl)c1)S(=O)(=O)O (some centres undefined),0.025,0.8,–
CCCCC(=O)OC([C@H](C[C@@H]1CCNC1=O)NC(=O)[C@H](CC(C)C)NC(=O)OCc1ccccc1)S(=O)(=O)O (some centres undefined),1.4,3.5,–
COC(=O)C(NC(=O)OC([C@H](C[C@@H]1CCNC1=O)NC(=O)[C@H](CC1CCCCC1)NC(=O)OCc1cccc(Cl)c1)S(=O)(=O)O)C(C)C (some centres undefined),0.04,0.5,–
O=C(N[C@@H](CC1CCCCC1)C(=O)N[C@@H](C[C@@H]1CCNC1=O)C(O)S(=O)(=O)O)OCc1cccc(Cl)c1 (some centres undefined),0.02,0.1,"fraction unbound at 4 h, up to 100 µM [8]: 0.04; selectivity ratio [2]: 2480; CC50 (HeLa): 49.6 µM; remaining at 1 h, up to 100 µM [3]: 0%; remaining at 1 h, up to 100 µM [4]: 35%; remaining at 1 h, up to 100 µM [5]: 0%; fraction unbound at 4 h, up to 100 µM [9]: 0.03; remaining at 1 h, up to 100 µM [6]: 54%"
